The values below come from article PMC8158801 (ACS Omega, 2021).

Assay [1] has as its system Human hepatocellular carcinoma (HepG2) cell line. The experiment in a line: Cytotoxic activity, MTT cell viability assay, HepG2. It counts as cell-based. More on the design: unit not given beside the values. As to conditions: n = 3, reference standard. The method in brief:
(§1)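 The defatted alcoholic root extract was tested at 4–500 μg/mL, with cisplatin as the reference standard, in an MTT cell-viability assay. Viability is expressed as % of untreated control. IC50 was derived by linear regression. Each point was run in triplicate and reported as mean ± SD.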
A general note: Formazan colour is commonly taken as a measure of viable cells.

Assay [2] has as its system mouse myelogenous leukemia (M-NFS-60) cell line. The experiment in a line: Cytotoxic activity, MTT cell viability assay, M-NFS-60. The assay is classed as cell-based. More on the design: unit not given beside the values. As to conditions: n = 3, reference standard. An outline of the steps:
as §1

With `N.N.[Cl][Pt][Cl]` [cisplatin], in assay [1], the “IC50 against HepG2 cell line (unit not given)” value is on record as 3.25 ± 1.4. In assay [2], the “IC50 against M-NFS-60 cell line (unit not given)” value stood at 8.37 ± 0.25.
